ChEMBL document CHEMBL3860048 (J Med Chem, 2016)
Calls of active or inactive are those of the source. The calls are words filed in the database; no cut-off is given here. Where a SMILES comes first, the peptide text is derived from it. [ ]: non-standard residue; d: D form. Phe(3-F) = N[C@@H](Cc1cccc(F)c1)C(=O)O; Arg(Me) = CNC(=N)NCCC[C@H](N)C(=O)O; Hyp = O=C(O)[C@@H]1C[C@@H](O)CN1; Aib = CC(C)(N)C(=O)O; azaGly = NNC(=O)O

Columns and labels:
KiSS-1 receptor [1] = biological target: KiSS-1 receptor (Homo sapiens, UniProt Q969F8); experiment: Agonist activity at human KISS1R expressed in CHO/dhfr cells assessed as increase in intracellular Ca2+ levels measured for 180 secs by Fluo 3-AM dye based FLIPR assay; assay type: functional, cell-based
Procedure, shortened: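 CHO cells expressing human KISS1R; FLIPR recording of ligand-induced [Ca2+]i rise over time. Maximum response taken and expressed as percent of the response to a maximal concentration of metastin(45-54). EC50 = concentration giving half-maximal mobilization, from nonlinear regression of smoothed data. Reported as ratio to the metastin(45-54) EC50.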

KiSS-1 receptor [2] = biological target: KiSS-1 receptor (Rattus norvegicus, UniProt Q924U1); experiment: Agonist activity at rat KISS1R expressed in CHO/dhfr cells assessed as increase in intracellular Ca2+ levels measured for 180 secs by Fluo 3-AM dye based FLIPR assay; assay type: functional, cell-based
Rattus norvegicus [3] = experiment: Inhibition of testosterone levels in CD(SD) rat assessed as plasma testosterone level <0.04 ng/ml at 0.01 nmol/hr, sc administered continuously for 6 days through alzet osmotic pump measured after 6 days by radio-immunoassay; assay type: functional, organism-based
Rattus norvegicus [4] = experiment: Inhibition of testosterone levels in Crl:CD(SD) rat plasma assessed as plasma testosterone level <0.04 ng/ml at 10 pmol/hr, sc administered as continuous dosing through alzet osmotic pump for 1 week by radio-immunoassay; assay type: functional, organism-based
Procedure, shortened: (§1)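 Peptide dissolved in 50% DMSO at 3, 10, 30 or 100 µM, loaded into ALZET osmotic pumps for 3 to 100 pmol/h. Pumps implanted sc in 5 Crl:CD(SD) male rats. Plasma testosterone measured by RIA after 1 or 4 weeks. Values below the 0.04 ng/mL detection limit were treated as 0.04. Count of rats below the limit.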

Rattus norvegicus [5] = experiment: Inhibition of testosterone levels in Crl:CD(SD) rat plasma assessed as plasma testosterone level <0.04 ng/ml at 30 pmol/hr, sc administered as continuous dosing through alzet osmotic pump for 1 week by radio-immunoassay; assay type: functional, organism-based; procedure, shortened: as §1
[6] = Plasma concentration in Sprague-Dawley rat at 1 mg/kg, iv after 5 mins by LC/MS analysis; assay type: ADME, organism-based
Procedure, shortened: (§2)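 Single intravenous 1 mg/kg bolus to SD rats (n=3 per group). Blood sampled at 5, 10, 15, 30 min and 1, 2, 4, 8, 24 h. Plasma deproteinized with 0.2% formic acid/methanol (1:4, v/v) plus acetonitrile, spun 15,000 rpm for 5 min, supernatant treated with 0.4% aqueous formic acid and spun again, then quantified by LC/MS. Noncompartmental parameters per rat, reported as mean ± SD.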

[7] = AUC (0 to 24 hrs) in Sprague-Dawley rat plasma at 1 mg/kg, iv up to 24 hrs by LC/MS analysis; assay type: ADME, organism-based; parameters: dose 1 mg/kg, time < 24 hr, route intravenous; procedure, shortened: as §2
[8] = Volume of distribution in steady state in Sprague-Dawley rat plasma at 1 mg/kg, iv up to 24 hrs by LC/MS analysis; assay type: ADME, organism-based; conditions: read-out: Vdss; procedure, shortened: as §2
[9] = Total clearance in Sprague-Dawley rat plasma at 1 mg/kg, iv up to 24 hrs by LC/MS analysis; assay type: ADME, organism-based; procedure, shortened: as §2
[10] = Cmax in Sprague-Dawley rat plasma at 1 mg/kg, sc by LC/MS analysis; assay type: ADME, organism-based; parameters: dose 1 mg/kg, route subcutaneous
Procedure, shortened: (§3)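 Single subcutaneous 1 mg/kg dose to SD rats (n=3 per group). Plasma drawn at 5, 10, 15, 30 min and 1, 2, 4, 8, 24 h. Proteins removed with 0.2% formic acid/methanol (1:4, v/v) plus acetonitrile, centrifuged, supernatant diluted in 0.4% aqueous formic acid, then measured by LC/MS. Noncompartmental analysis per rat, mean ± SD.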

[11] = Tmax in Sprague-Dawley rat plasma at 1 mg/kg, sc by LC/MS analysis; assay type: ADME, organism-based; procedure, shortened: as §3
[12] = AUC (0 to 24 hrs) in Sprague-Dawley rat plasma at 1 mg/kg, sc by LC/MS analysis; assay type: ADME, organism-based; parameters: dose 1 mg/kg, time < 24 hr, route subcutaneous; procedure, shortened: as §3
[13] = MRT in Sprague-Dawley rat plasma at 1 mg/kg, sc by LC/MS analysis; assay type: ADME, organism-based; procedure, shortened: as §3
[14] = Bioavailability in Sprague-Dawley rat plasma at 1 mg/kg, sc up to 24 hrs by LC/MS analysis; assay type: ADME, organism-based; procedure, shortened: as §3
[15] = Solubility of the compound in water at 20 mg/ml; assay type: physicochemical; conditions: buffer
[16] = MRT in Sprague-Dawley rat plasma at 1 mg/kg, iv by LC/MS analysis; assay type: ADME, organism-based; procedure, shortened: as §2
Rattus norvegicus [17] = experiment: Inhibition of testosterone levels in CD(SD) rat assessed as plasma testosterone level <0.04 ng/ml at 0.03 nmol/hr, sc administered continuously for 6 days through alzet osmotic pump measured after 6 days by radio-immunoassay; assay type: functional, organism-based
Rattus norvegicus [18] = experiment: Inhibition of testosterone levels in Crl:CD(SD) rat plasma assessed as plasma testosterone level <0.04 ng/ml at 3 pmol/hr, sc administered as continuous dosing through alzet osmotic pump for 1 week by radio-immunoassay; assay type: functional, organism-based; procedure, shortened: as §1
Rattus norvegicus [19] = experiment: Inhibition of testosterone levels in Crl:CD(SD) rat plasma assessed as plasma testosterone level <0.04 ng/ml at 30 pmol/hr, sc administered as continuous dosing through alzet osmotic pump for 4 weeks by radio-immunoassay; assay type: functional, organism-based; procedure, shortened: as §1
[20] = Inhibition of testosterone levels in sc dosed Crl:CD(SD) rat plasma assessed as compound dosing causing plasma testosterone level <0.04 ng/ml in all tested animals administered as continuous dosing through alzet osmotic pump for 1 to 4 weeks by radio-immunoassay; assay type: functional
[21] = Conformational changes of the compound in distilled water assessed as decrease in beta-sheet content at 0.1 mg/ml by preliminary circular dichroism analysis; parameters: scale not given: the % may be the effect or the level left
[22] = Solubility of the compound in water up to 500 mg/ml; assay type: physicochemical; conditions: buffer

Sequence of KiSS-1 receptor (Homo sapiens, UniProt Q969F8) (Q969F8 whole entry): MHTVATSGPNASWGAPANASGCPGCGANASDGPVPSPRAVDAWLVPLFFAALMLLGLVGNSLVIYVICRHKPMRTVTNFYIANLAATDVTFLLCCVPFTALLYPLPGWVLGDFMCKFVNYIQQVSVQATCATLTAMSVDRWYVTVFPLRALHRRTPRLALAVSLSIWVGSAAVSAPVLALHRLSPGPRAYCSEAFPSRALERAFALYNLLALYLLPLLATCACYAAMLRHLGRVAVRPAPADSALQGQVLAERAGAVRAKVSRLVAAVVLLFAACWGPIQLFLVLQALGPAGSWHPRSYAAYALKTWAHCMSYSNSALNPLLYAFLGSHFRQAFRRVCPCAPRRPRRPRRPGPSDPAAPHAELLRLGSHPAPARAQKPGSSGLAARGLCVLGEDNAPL
Sequence of KiSS-1 receptor (Rattus norvegicus, UniProt Q924U1) (Q924U1 whole entry): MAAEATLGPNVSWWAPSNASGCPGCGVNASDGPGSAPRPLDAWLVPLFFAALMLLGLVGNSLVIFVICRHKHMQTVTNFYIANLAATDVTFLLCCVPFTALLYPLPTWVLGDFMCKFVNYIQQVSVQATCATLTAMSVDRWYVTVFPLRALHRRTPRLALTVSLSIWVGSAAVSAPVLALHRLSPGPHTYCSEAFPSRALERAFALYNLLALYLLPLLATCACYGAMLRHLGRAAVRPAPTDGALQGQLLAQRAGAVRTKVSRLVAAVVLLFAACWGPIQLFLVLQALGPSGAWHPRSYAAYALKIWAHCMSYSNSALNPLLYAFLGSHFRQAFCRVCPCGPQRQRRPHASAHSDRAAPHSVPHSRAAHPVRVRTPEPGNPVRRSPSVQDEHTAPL

SMILES	EC50 (KiSS-1 receptor [1]) [nM]	EC50 (KiSS-1 receptor [2]) [nM]	concentration at 5 min [6] [µg/mL]	AUC(0-t) at 24 h [7] [µg·h/mL]	Vd [8] [L/kg]	clearance [9] [L/h/kg]	Cmax [10] [µg/mL]	Tmax [11] [min]	AUC(0-t) at 24 h [12] [µg·h/mL]	MRT [13] [min]	bioavailability [14] [%]	solubility [15]	MRT [16] [min]	inhibition (Rattus norvegicus [3])	inhibition (Rattus norvegicus [4])	inhibition (Rattus norvegicus [5])	inhibition (Rattus norvegicus [17])	further results
CNC(=N)NCCC[C@H](NC(=O)[C@H](CC(C)C)NC(=O)NNC(=O)[C@H](Cc1cccc(F)c1)NC(=O)[C@@H](NC(=O)[C@H](CC(N)=O)NC(=O)[C@H](CCC(=O)O)NC(=O)[C@@H](Cc1ccc(O)cc1)NC(C)=O)[C@@H](C)O)C(=O)N[C@@H](Cc1c[nH]c2ccccc12)C(N)=O (Ac-[dY]ENT[Phe(3-F)][azaGly]L[Arg(Me)]W-NH2)	0.47	20	2.63	1.33	0.406	0.771	0.703	23.4	1.26	65.4	94.5	Insoluble	31.8	Active	Active	Active		
CNC(=N)NCCC[C@H](NC(=O)[C@H](CC(C)C)NC(=O)NNC(=O)[C@H](Cc1cccc(F)c1)NC(=O)[C@@H](NC(=O)[C@H](CC(N)=O)NC(=O)[C@H](CCCCN)NC(=O)[C@@H](Cc1ccc(O)cc1)NC(C)=O)[C@@H](C)O)C(=O)N[C@@H](Cc1c[nH]c2ccccc12)C(N)=O (Ac-[dY]KNT[Phe(3-F)][azaGly]L[Arg(Me)]W-NH2)	0.43	7.1										Soluble						
CNC(=N)NCCC[C@H](NC(=O)[C@H](CC(C)C)NC(=O)NNC(=O)[C@H](Cc1cccc(F)c1)NC(=O)[C@@H](NC(=O)[C@H](CC(N)=O)NC(=O)[C@@H]1C[C@@H](O)CN1C(=O)[C@@H](Cc1ccc(O)cc1)NC(C)=O)[C@@H](C)O)C(=O)N[C@@H](Cc1c[nH]c2ccccc12)C(N)=O (Ac-[dY][Hyp]NT[Phe(3-F)][azaGly]L[Arg(Me)]W-NH2)	0.75	8.5												Active				
CNC(=N)NCCC[C@H](NC(=O)[C@H](CC(C)C)NC(=O)NNC(=O)[C@H](Cc1ccccc1)NC(=O)[C@@H](NC(=O)[C@H](CC(N)=O)NC(=O)[C@@H]1C[C@@H](O)CN1C(=O)[C@@H](Cc1ccc(O)cc1)NC(C)=O)[C@@H](C)O)C(=O)N[C@@H](Cc1c[nH]c2ccccc12)C(N)=O [TAK-448]	5.2	36	2.85	1.55	0.403	0.648	0.342	19.8	0.679	72.6	43.9	Soluble	37.2	Active	Active	Active		inhibition (Rattus norvegicus [18]): Active; inhibition (Rattus norvegicus [19]): Active; MED [20]: 30 pmol/h; Activity [21]: 21.9%; solubility [22]: Soluble

Now from value to compound, other results behind:

EC50 (KiSS-1 receptor [1]) [nM]	EC50 (KiSS-1 receptor [2]) [nM]	concentration at 5 min [6] [µg/mL]	AUC(0-t) at 24 h [7] [µg·h/mL]	Vd [8] [L/kg]	clearance [9] [L/h/kg]	Cmax [10] [µg/mL]	Tmax [11] [min]	AUC(0-t) at 24 h [12] [µg·h/mL]	MRT [13] [min]	bioavailability [14] [%]	solubility [15]	MRT [16] [min]	SMILES	inhibition (Rattus norvegicus [3])	inhibition (Rattus norvegicus [4])	inhibition (Rattus norvegicus [5])	inhibition (Rattus norvegicus [17])	further results
5.2	46										Soluble		CNC(=N)NCCC[C@H](NC(=O)[C@H](CC(C)C)NC(=O)NNC(=O)[C@H](Cc1ccccc1)NC(=O)[C@@H](NC(=O)[C@H](CC(N)=O)NC(=O)CNC(=O)[C@@H](Cc1ccc(O)cc1)NC(C)=O)[C@@H](C)O)C(=O)N[C@@H](Cc1c[nH]c2ccccc12)C(N)=O (Ac-[dY]GNTF[azaGly]L[Arg(Me)]W-NH2)				Active	
2.4	17										Soluble		CNC(=N)NCCC[C@H](NC(=O)[C@H](CC(C)C)NC(=O)NNC(=O)[C@H](Cc1ccccc1)NC(=O)[C@@H](NC(=O)[C@H](CC(N)=O)NC(=O)C(C)(C)NC(=O)[C@@H](Cc1ccc(O)cc1)NC(C)=O)[C@@H](C)O)C(=O)N[C@@H](Cc1c[nH]c2ccccc12)C(N)=O (Ac-[dY][Aib]NTF[azaGly]L[Arg(Me)]W-NH2)				Active	
